≈ marks a conversion by molar mass, not a printed value. Values belong to the compound of their own block, whether it stands above or below them.
Key:
hERG (KCNH2) = hERG (KCNH2) (Homo sapiens, UniProt Q12809); assay: Inhibition of human ERG channel
Salmonella typhimurium [1] = assay: Genotoxicity in Salmonella typhimurium TA100 in presence of rat liver S9 fraction by Ames test; format: toxicity; details: salmonella enterica subsp. enterica serovar typhimurium
Method in brief: (§1)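 Ames plate incorporation: strains grown overnight at 37 °C in nutrient broth (TA102 with 0.3 μg/mL tetracycline). Compound at 20–2000 μg/plate in top agar with histidine/biotin, plus rat liver S9 mix (NADP, glucose 6-phosphate, KCl, MgCl2, pH 7.4 phosphate). Vogel–Bonner plates incubated 37 °C, 2 days; colonies counted by image analysis. Positive: dose-dependent ≥2-fold (TA1535, TA98) or ≥1.5-fold (TA97, TA100, TA102) rise over background.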

Homo sapiens [2] = species on record: Homo sapiens; assay: Modulation of patient derived full length SMN2 pre mRNA splicing assessed as restoration of functional SMN2 to protein level
[3] = Glutathione reactivity assessed as GSH adduct formation
Salmonella typhimurium [4] = assay: Genotoxicity in Salmonella typhimurium TA98 in presence of rat liver S9 fraction by Ames test; format: toxicity; details: salmonella enterica subsp. enterica serovar typhimurium; method in brief: as §1
Plasma [5] = assay: Drug metabolism in human plasma assessed as amide bond hydrolysis at 1 uM after 15 to 300 mins by LC-MS/MS analysis; format: ADME, cell-free
[6] = Permeability of the compound by PAMPA; format: physicochemical; details: read-out: permeability
Method in brief: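 Parallel artificial membrane permeability: phospholipid-coated filter plate sandwiched between donor compound/buffer and acceptor buffer. Donor concentration at start was compared with donor and acceptor concentrations at end time, giving Pe (10−6 cm/s); membrane retention was also determined.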

Plasma [7] = assay: Drug metabolism in mouse plasma assessed as amide bond hydrolysis at 1 uM after 15 to 300 mins by LC-MS/MS analysis; format: ADME, cell-free
Cytochrome P450 2D6 = Cytochrome P450 2D6 (Homo sapiens, UniProt P10635); assay: Inhibition of CYP2D6 (unknown origin); format: ADME
Sequence of Cytochrome P450 2D6 (P10635 whole entry): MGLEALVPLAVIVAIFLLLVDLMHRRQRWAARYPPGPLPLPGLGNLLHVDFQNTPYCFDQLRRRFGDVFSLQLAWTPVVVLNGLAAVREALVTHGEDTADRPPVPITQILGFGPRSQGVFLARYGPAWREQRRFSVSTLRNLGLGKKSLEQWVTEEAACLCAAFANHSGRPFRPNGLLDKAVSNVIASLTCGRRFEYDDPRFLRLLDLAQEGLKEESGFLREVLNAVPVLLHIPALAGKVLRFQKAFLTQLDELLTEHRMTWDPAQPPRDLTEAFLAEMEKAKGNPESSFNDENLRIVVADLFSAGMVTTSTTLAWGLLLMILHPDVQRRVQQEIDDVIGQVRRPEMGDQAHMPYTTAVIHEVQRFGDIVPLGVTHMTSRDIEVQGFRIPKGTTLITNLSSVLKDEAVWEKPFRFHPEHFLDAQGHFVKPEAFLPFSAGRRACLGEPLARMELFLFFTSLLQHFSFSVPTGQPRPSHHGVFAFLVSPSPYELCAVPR

Plasma [8] = assay: Drug metabolism in rat plasma assessed as amide bond hydrolysis at 1 uM after 15 to 300 mins by LC-MS/MS analysis; format: ADME, cell-free
Homo sapiens [9] = species on record: Homo sapiens; assay: Modulation of patient derived full length SMN2 pre mRNA splicing assessed as inclusion of exon 7
Salmonella typhimurium [10] = assay: Genotoxicity in Salmonella typhimurium TA97 in presence of rat liver S9 fraction by Ames test; format: toxicity; details: salmonella enterica subsp. enterica serovar typhimurium; method in brief: as §1
Salmonella typhimurium [11] = assay: Genotoxicity in Salmonella typhimurium TA102 in presence of rat liver S9 fraction by Ames test; format: toxicity; details: salmonella enterica subsp. enterica serovar typhimurium; method in brief: as §1
Cytochrome P450 3A4 = Cytochrome P450 3A4 (Homo sapiens, UniProt P08684); assay: Inhibition of CYP3A4 (unknown origin); format: ADME
Sequence of Cytochrome P450 3A4 (P08684 whole entry): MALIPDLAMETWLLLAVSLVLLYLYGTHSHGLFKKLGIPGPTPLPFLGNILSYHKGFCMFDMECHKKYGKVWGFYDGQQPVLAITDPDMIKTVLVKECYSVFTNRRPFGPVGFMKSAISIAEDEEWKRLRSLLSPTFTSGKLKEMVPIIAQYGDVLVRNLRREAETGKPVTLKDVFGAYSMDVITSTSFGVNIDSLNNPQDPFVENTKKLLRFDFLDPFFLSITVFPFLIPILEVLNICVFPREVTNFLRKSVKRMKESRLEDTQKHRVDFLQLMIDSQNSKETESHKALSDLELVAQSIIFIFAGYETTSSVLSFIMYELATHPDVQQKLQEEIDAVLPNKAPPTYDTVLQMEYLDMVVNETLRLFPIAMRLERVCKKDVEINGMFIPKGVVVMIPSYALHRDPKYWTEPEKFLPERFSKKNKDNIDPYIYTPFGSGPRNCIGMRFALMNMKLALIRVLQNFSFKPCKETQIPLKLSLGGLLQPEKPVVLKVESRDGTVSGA

[12] = Solubility of the compound in phosphate buffer solution at pH 6.5 by HPLC-UV analysis; format: physicochemical
Method in brief: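 Lysa: duplicate samples from 10 mM DMSO stocks, DMSO evaporated, residue taken up in 0.05 M phosphate buffer pH 6.5, stirred 1 h, shaken 2 h, left overnight, filtered. Filtrate and its 1/10 dilution were read by direct UV or HPLC-UV against a four-point calibration; range 0–666 μg/mL for MW 500.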

Cytochrome P450 2C9 = Cytochrome P450 2C9 (Homo sapiens, UniProt P11712); assay: Inhibition of CYP2C9 (unknown origin); format: ADME
Sequence of Cytochrome P450 2C9 (P11712 whole entry): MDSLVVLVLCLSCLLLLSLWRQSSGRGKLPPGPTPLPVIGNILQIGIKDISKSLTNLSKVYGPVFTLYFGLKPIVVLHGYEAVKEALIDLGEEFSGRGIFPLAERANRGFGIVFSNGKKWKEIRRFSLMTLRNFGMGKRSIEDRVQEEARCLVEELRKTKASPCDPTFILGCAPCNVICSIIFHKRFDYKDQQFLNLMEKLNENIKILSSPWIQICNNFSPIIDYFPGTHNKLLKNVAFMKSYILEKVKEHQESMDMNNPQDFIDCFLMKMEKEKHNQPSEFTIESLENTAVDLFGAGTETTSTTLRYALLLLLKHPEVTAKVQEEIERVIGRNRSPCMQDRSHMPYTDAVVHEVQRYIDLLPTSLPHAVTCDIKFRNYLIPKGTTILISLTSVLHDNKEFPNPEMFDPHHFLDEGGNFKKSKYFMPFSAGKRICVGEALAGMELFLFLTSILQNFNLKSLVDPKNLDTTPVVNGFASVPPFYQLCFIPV

[13] = Octanol-phosphate buffer partition co-efficient, log D of the compound at pH 7.4 after 24 hrs by shake flask method; format: physicochemical
Method in brief: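 CAMDIS shake-flask variant: PVDF membranes impregnated with 1-octanol dipped in 25 mM phosphate buffer pH 7.4 containing compound, shaken 24 h at 23 °C. Two octanol/water ratios were run for hydrophilic or lipophilic compounds. Aqueous concentration was measured by LC/MS with and without octanol, and log D was calculated from the difference and the phase ratio.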

[14] = Stability at various pH levels assessed as amide bond hydrolysis; format: physicochemical
Salmonella typhimurium [15] = assay: Genotoxicity in Salmonella typhimurium TA1535 in presence of rat liver S9 fraction by Ames test; format: toxicity; details: salmonella enterica subsp. enterica serovar typhimurium; method in brief: as §1
[16] = Ratio of drug level in wild type FVB mouse brain to plasma at 10 mg/kg, po; format: ADME, organism-based; details: read-out: BPR
Mus musculus [17] = assay: Induction of SMN protein levels in neonatal delta7 FVB mouse brain at 3 mg/kg, ip qd administered from postnatal day 3 to day 9 measured 1 hr post last dose by HTRF assay relative to control; format: functional
Mus musculus [18] = assay: Induction of SMN protein levels in neonatal delta7 FVB mouse brain at 0.3 mg/kg, ip qd administered from postnatal day 3 to day 9 measured 1 hr post last dose by HTRF assay relative to control; format: functional
Mus musculus [19] = assay: Induction of SMN protein levels in neonatal delta7 FVB mouse quadriceps muscle at 1 mg/kg, ip qd administered from postnatal day 3 to day 9 measured 1 hr post last dose by HTRF assay relative to control; format: functional
[20] = Fraction unbound in mouse plasma; format: ADME, cell-free
Mus musculus [21] = assay: Induction of SMN protein levels in neonatal delta7 FVB mouse quadriceps muscle administered as ip qd from postnatal day 3 to day 9 measured 1 hr post last dose by HTRF assay relative to control; format: functional, organism-based
Mus musculus [22] = assay: Induction of SMN protein levels in C/C-Allele SMA FVB mouse brain administered as po qd for 10 days measured 1 hr post last dose by HTRF assay; format: functional, organism-based
Method in brief: (§2)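 Adult C/C-allele SMA mice dosed orally once daily for 10 days at 1, 3 or 10 mg/kg. SMN protein in brain and quadriceps was expressed as % increase over vehicle-treated animals.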

[23] = Total AUC in wild type FVB mouse plasma at 10 mg/kg, po qd for 10 days by LC-MS/MS analysis; format: ADME, organism-based; set-up: dose 10 mg/kg, route oral, time AUCmax
Mus musculus [24] = assay: Induction of SMN protein levels in C/C-Allele SMA FVB mouse brain at 1 mg/kg, po qd for 10 days measured 1 hr post last dose by HTRF assay relative to control; format: functional; method in brief: as §2
Mus musculus [25] = assay: Induction of SMN protein levels in C/C-Allele SMA FVB mouse brain at 10 mg/kg, po qd for 10 days measured 1 hr post last dose by HTRF assay relative to control; format: functional; method in brief: as §2
[26] = Substrate activity at human P-gp; format: ADME
[27] = Fraction unbound in human plasma; format: ADME, cell-free
Mus musculus [28] = assay: Induction of SMN protein levels in C/C-Allele SMA FVB mouse brain at 3 mg/kg, po qd for 10 days measured 1 hr post last dose by HTRF assay relative to control; format: functional; method in brief: as §2
P-gp = assay: Substrate activity at mouse P-gp assessed as efflux ratio; format: ADME; details: not told
Mus musculus [29] = assay: Induction of SMN protein levels in C/C-Allele SMA FVB mouse quadriceps muscle at 1 mg/kg, po qd for 10 days measured 1 hrs post last dose by HTRF assay relative to control; format: functional; method in brief: as §2
Mus musculus [30] = assay: Induction of SMN protein levels in neonatal delta7 FVB mouse quadriceps muscle at 3 mg/kg, ip qd administered from postnatal day 3 to day 9 measured 1 hr post last dose by HTRF assay relative to control; format: functional
Mus musculus [31] = assay: Induction of SMN protein levels in C/C-Allele SMA FVB mouse quadriceps muscle at 10 mg/kg, po qd for 10 days measured 1 hrs post last dose by HTRF assay relative to control; format: functional; method in brief: as §2
Mus musculus [32] = assay: Induction of SMN protein levels in neonatal delta7 FVB mouse brain at 1 mg/kg, ip qd administered from postnatal day 3 to day 9 measured 1 hr post last dose by HTRF assay relative to control; format: functional
Mus musculus [33] = assay: Induction of SMN protein levels in neonatal delta7 FVB mouse quadriceps muscle at 0.3 mg/kg, ip qd administered from postnatal day 3 to day 9 measured 1 hr post last dose by HTRF assay relative to control; format: functional
Mus musculus [34] = assay: Unbound AUC in neonatal […] FVB mouse plasma at 3 mg/kg, ip qd administered from postnatal day 3 to day 9 by LC-MS/MS analysis; format: ADME, organism-based; details: in vivo
Method in brief: (§3)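 Plasma AUC determined in a satellite group of neonatal (P10) wild-type mice dosed ip. Free AUC was calculated using the free fraction measured in serum from adult mice.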

Mus musculus [35] = assay: Induction of SMN protein levels in neonatal delta7 FVB mouse brain administered as ip qd from postnatal day 3 to day 9 measured 1 hr post last dose by HTRF assay relative to control; format: functional, organism-based
Mus musculus [36] = assay: Unbound AUC in C/C-Allele SMA FVB mouse plasma at 10 mg/kg, po qd for 10 days by LC-MS/MS analysis; format: ADME, organism-based; details: in vivo, 240 h
Mus musculus [37] = assay: Induction of SMN protein levels in C/C-Allele SMA FVB mouse quadriceps muscle at 3 mg/kg, po qd for 10 days measured 1 hrs post last dose by HTRF assay relative to control; format: functional; method in brief: as §2
[38] = Total AUC in neonatal wild type FVB mouse plasma at 3 mg/kg, ip qd for 10 days by LC-MS/MS analysis; format: ADME, organism-based; set-up: dose 3 mg/kg, route intraperitoneal, time AUCmax; method in brief: as §3
Mus musculus [39] = assay: Induction of SMN protein levels in C/C-Allele SMA FVB mouse quadriceps muscle administered as po qd for 10 days measured 1 hr post last dose by HTRF assay; format: functional, organism-based; method in brief: as §2

Sequence of hERG (KCNH2) (Q12809 whole entry): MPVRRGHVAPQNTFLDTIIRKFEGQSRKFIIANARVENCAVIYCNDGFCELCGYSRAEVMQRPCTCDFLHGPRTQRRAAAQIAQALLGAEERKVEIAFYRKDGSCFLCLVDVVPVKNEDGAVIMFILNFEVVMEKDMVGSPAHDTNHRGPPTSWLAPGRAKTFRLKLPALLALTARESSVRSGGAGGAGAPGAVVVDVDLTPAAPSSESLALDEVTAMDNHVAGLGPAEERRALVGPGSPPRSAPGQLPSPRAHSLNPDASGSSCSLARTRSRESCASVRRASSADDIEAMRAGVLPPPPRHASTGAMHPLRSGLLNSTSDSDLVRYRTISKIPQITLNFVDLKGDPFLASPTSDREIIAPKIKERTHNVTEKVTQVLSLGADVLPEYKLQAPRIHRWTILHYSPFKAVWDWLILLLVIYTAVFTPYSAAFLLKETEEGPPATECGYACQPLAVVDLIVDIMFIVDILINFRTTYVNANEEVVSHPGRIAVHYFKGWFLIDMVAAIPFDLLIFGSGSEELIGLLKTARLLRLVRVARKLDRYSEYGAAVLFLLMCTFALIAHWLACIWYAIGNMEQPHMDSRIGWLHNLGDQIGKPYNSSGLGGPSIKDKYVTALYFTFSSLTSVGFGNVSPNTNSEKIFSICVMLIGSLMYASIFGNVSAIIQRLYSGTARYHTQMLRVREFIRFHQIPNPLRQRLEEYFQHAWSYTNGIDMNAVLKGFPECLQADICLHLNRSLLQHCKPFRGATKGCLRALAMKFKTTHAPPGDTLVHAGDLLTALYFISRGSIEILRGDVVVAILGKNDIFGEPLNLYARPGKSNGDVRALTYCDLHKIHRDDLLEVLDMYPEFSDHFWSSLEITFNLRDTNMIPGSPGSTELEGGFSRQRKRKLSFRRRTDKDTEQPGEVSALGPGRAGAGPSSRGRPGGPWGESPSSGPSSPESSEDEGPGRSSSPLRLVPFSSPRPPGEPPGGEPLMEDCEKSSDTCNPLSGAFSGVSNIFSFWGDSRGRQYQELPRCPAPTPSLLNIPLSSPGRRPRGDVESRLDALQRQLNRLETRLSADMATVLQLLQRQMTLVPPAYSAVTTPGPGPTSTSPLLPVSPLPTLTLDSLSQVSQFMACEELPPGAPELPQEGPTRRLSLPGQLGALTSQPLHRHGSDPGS

EC1.5 (Homo sapiens [2]): 3950 nM
Stability (Plasma [5]): Stable
Papp [6]: 2.38 ×10⁻⁶ cm/s
Stability (Plasma [7]): Stable
IC50 (Cytochrome P450 2D6): > 50 µM
Stability (Plasma [8]): Stable
EC1.5 (Homo sapiens [9]): 660 nM
IC50 (Cytochrome P450 3A4): > 50 µM
solubility [12]: 111 µg/mL (≈ 305 µM)
IC50 (Cytochrome P450 2C9): > 50 µM
logD at 24 h [13]: 2
Stability [14]: Stable
SMILES: Cc1cn2cc(NC(=O)c3ccc(N4CCN(C)CC4)cc3)nc2c(C)n1
IC20 (hERG (KCNH2)): > 10 µM
Activity (Salmonella typhimurium [1]): Non-Toxic
Stability [3]: Stable
Activity (Salmonella typhimurium [4]): Non-Toxic
Activity (Salmonella typhimurium [10]): Non-Toxic
Activity (Salmonella typhimurium [11]): Non-Toxic
Activity (Salmonella typhimurium [15]): Non-Toxic

Kp [16]: 3.4
fraction unbound [20]: 0.197
EC1.5 (Homo sapiens [2]): 98 nM
AUC at 240 h [23]: 7900 ng·h/mL
EC1.5 (Homo sapiens [9]): 52 nM
Activity [26]: Not Active
fraction unbound [27]: 0.186
efflux ratio (P-gp): 4.1
fAUC (Mus musculus [34]): 790 ng·h/mL
fAUC (Mus musculus [36]): 1580 ng·h/mL
AUC at 240 h [38]: 3900 ng·h/mL
SMILES: Cc1cn2cc(NC(=O)c3ccc(N4CCNC(C)C4)cc3F)nc2c(C)n1 (stereo unspecified)
Activity (Mus musculus [17]): 150%
Activity (Mus musculus [18]): 24%
Activity (Mus musculus [19]): 24%
Activity (Salmonella typhimurium [1]): Toxic
Activity (Mus musculus [21]): Dose-dependent effect
Activity (Salmonella typhimurium [4]): Toxic
Activity (Mus musculus [22]): Dose-dependent effect
Activity (Salmonella typhimurium [10]): Toxic
Activity (Mus musculus [24]): 0%
Activity (Salmonella typhimurium [11]): Toxic
Activity (Mus musculus [25]): 102%
Activity (Mus musculus [28]): 24%
Activity (Mus musculus [29]): 13%
Activity (Mus musculus [30]): 140%
Activity (Mus musculus [31]): 152%
Activity (Mus musculus [32]): 75%
Activity (Mus musculus [33]): 14%
Activity (Mus musculus [35]): Dose-dependent effect
Activity (Mus musculus [37]): 54%
Activity (Salmonella typhimurium [15]): Toxic
Activity (Mus musculus [39]): Dose-dependent effect

Source: ChEMBL document CHEMBL4049449, “Discovery of a Novel Class of Survival Motor Neuron 2 Splicing Modifiers for the Treatment of Spinal Muscular Atrophy” (J Med Chem, 2017)
